ChEMBL document CHEMBL1154626, “Novel, potent, and selective quinoxaline-based 5-HT(3) receptor ligands. 1. Further structure-activity relationships and pharmacological characterization” (J Med Chem, 2009)

Columns and labels:
[1] = biological target: T1, 5-hydroxytryptamine receptor 3A (Rattus norvegicus, UniProt P35563); test: Displacement of [3H]LY278584 from 5HT3 receptor in rat cortical homogenate; conditions: read-out: Ki
T1 sequence (P35563 whole entry): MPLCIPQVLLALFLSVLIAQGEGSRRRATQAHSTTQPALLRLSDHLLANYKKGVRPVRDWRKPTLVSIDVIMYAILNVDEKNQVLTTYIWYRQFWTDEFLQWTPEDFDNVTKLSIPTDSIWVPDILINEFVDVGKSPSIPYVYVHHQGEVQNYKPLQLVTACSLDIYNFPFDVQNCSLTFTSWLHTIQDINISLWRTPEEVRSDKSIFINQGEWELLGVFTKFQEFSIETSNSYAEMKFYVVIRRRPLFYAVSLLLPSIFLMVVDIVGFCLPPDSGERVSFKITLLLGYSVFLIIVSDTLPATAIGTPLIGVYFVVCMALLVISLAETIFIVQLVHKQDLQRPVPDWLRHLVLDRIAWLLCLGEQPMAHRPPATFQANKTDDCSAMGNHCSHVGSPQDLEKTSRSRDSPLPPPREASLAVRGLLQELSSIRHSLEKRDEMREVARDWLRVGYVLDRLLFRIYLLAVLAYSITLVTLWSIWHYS
How it was run: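 Rat cortical homogenate, competition against [3H]LY278584 binding. Ki is the concentration giving half-maximal inhibition of binding, as the mean ± S.E.M. of three determinations.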

[2] = biological target: T2, 5-hydroxytryptamine receptor 3A (Cavia porcellus, UniProt O70212); test: Intrinsic activity at 5HT3 receptor in spontaneously beating guinea pig right atrium assessed as positive chronotropic potency relative to serotonin
T2 sequence (O70212 whole entry): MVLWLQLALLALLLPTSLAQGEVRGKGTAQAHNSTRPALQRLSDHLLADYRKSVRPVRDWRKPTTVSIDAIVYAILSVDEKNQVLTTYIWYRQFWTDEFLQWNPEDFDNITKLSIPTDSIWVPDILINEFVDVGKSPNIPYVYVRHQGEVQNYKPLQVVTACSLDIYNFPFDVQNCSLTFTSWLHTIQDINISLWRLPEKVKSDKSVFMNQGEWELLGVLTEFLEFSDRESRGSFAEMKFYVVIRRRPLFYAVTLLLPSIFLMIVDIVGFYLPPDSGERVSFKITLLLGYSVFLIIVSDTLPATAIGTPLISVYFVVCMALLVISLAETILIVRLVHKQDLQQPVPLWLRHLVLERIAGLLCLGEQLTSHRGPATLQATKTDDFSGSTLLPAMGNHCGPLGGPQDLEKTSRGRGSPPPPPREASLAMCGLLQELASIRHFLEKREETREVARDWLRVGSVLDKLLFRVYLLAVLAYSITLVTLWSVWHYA

[3] = biological target: T2, 5-hydroxytryptamine receptor 3A; test: Antagonist activity at 5HT3 receptor in spontaneously beating guinea pig right atrium assessed as inhibition of serotonin-induced maximum response by noncompetitive binding assay; format: tissue-based, Cardiac atrium; conditions: read-out: IC50
How it was run: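 Spontaneously beating guinea pig right atria, exposed 30 min to test compound at 10 μM, followed by cumulative 5-HT log concentration-response curves versus control. Mean ± SEM of five to seven observations.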

Rattus norvegicus = test: Plasma concentration in rat at 0.25 mg/kg, iv; format: ADME, organism-based; design: dose 0.25 mg/kg, route intravenous; conditions: in vivo, BLD = below limit of detection
How it was run: (§1)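 Rats dosed iv at 0.25–1 mg/kg and sacrificed 30 min after injection. Mean ± SEM of three animals. Brain/plasma ratio assumes 1 g tissue equals 1 mL water.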

Brain [4] = test: Drug level in rat brain at 0.5 mg/kg, iv; format: ADME, organism-based; design: dose 0.5 mg/kg, route intravenous; conditions: in vivo, read-out: Drug uptake; how it was run: as §1
Brain [5] = test: Drug level in rat brain at 1 mg/kg, iv; format: ADME, organism-based; design: dose 1 mg/kg, route intravenous; conditions: read-out: Drug uptake, in vivo; how it was run: as §1
[6] = Ratio of drug level from brain to plasma in rat at 0.5 mg/kg, iv; format: ADME, organism-based; design: dose 0.5 mg/kg, route intravenous
How it was run: (§2)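 Rats given a single iv injection (0.25–1 mg/kg) and killed 30 min afterwards. Brain/plasma ratio calculated assuming 1 g tissue equals 1 mL water. Three animals per dose, mean ± SEM.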

[7] = Ratio of drug level from brain to plasma in rat at 1 mg/kg, iv; format: ADME, organism-based; design: dose 1 mg/kg, route intravenous; how it was run: as §2
[8] = biological target: T3, 5-hydroxytryptamine receptor 1A (Rattus norvegicus, UniProt P19327); test: Displacement of [3H]8-OHDPAT from 5HT1A receptor in rat hippocampus; format: tissue-based
T3 sequence (P19327 whole entry): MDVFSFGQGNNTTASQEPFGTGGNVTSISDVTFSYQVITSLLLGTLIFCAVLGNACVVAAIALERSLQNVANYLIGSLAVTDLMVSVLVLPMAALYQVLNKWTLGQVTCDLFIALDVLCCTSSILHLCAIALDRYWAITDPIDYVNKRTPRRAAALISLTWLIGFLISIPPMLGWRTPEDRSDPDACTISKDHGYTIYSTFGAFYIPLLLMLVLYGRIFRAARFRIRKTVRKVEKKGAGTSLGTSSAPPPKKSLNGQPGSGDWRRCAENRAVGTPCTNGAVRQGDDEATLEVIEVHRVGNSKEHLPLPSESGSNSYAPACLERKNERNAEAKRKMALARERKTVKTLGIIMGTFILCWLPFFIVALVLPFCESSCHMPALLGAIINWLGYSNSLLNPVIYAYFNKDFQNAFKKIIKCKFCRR

[9] = biological target: 5-hydroxytryptamine receptor 2A (Rattus norvegicus, UniProt P14842); test: Displacement of [3H]ketanserin from 5HT2A receptor in rat cortex
[10] = biological target: 5-hydroxytryptamine receptor 4 (Cavia porcellus, UniProt O70528); test: Displacement of [3H]GR-113808 from 5HT4 receptor in guinea pig striatum
[11] = biological target: T4, Alpha-2A adrenergic receptor (Rattus norvegicus, UniProt P22909); test: Displacement of [3H]RX821002 from adrenergic alpha2 receptor in rat cortex
T4 sequence (P22909 whole entry): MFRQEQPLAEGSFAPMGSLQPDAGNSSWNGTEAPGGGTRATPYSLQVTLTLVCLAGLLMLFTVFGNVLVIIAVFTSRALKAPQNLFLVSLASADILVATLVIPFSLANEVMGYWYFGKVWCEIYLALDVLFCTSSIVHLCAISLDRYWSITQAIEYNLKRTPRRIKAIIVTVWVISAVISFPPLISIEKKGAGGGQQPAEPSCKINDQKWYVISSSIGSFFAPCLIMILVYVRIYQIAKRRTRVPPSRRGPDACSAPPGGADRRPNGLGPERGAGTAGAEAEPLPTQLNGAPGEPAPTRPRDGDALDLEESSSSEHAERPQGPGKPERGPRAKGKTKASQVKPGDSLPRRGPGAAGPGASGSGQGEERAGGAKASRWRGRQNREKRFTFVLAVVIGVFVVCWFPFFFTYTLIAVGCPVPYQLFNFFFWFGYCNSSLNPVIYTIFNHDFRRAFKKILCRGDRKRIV

D(1A) dopamine receptor = D(1A) dopamine receptor (Rattus norvegicus, UniProt P18901); test: Displacement of [3H]SCH-23390 from dopamine D1 receptor in rat striatum
D(2) dopamine receptor = D(2) dopamine receptor (Rattus norvegicus, UniProt P61169); test: Displacement of [3H]spiperone from dopamine D2 receptor in rat striatum
Sequence of D(2) dopamine receptor (P61169 whole entry): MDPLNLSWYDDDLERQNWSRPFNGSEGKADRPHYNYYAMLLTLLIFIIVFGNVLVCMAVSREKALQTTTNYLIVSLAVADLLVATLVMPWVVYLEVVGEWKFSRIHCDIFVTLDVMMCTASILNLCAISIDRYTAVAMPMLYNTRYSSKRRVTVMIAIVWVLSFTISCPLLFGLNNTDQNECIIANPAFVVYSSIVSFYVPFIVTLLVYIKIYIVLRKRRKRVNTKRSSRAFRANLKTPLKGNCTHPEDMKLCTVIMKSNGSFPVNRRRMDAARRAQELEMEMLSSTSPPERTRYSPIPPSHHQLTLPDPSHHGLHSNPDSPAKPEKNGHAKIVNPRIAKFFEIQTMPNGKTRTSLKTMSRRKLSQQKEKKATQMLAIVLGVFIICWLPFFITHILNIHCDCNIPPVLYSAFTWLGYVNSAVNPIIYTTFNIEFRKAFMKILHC

Sequence of 5-hydroxytryptamine receptor 2A (P14842 whole entry): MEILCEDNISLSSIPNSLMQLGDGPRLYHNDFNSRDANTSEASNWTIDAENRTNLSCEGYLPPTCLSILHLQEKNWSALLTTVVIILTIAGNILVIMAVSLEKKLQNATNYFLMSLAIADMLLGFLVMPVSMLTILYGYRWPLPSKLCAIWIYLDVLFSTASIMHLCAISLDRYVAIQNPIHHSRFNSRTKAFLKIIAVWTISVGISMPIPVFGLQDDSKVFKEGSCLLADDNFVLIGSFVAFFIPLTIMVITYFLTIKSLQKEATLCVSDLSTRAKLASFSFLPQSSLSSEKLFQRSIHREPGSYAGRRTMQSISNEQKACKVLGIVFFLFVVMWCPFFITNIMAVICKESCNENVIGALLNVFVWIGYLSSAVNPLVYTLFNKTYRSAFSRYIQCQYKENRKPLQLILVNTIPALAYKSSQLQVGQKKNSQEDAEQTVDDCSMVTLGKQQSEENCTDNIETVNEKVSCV
Sequence of D(1A) dopamine receptor (P18901 whole entry): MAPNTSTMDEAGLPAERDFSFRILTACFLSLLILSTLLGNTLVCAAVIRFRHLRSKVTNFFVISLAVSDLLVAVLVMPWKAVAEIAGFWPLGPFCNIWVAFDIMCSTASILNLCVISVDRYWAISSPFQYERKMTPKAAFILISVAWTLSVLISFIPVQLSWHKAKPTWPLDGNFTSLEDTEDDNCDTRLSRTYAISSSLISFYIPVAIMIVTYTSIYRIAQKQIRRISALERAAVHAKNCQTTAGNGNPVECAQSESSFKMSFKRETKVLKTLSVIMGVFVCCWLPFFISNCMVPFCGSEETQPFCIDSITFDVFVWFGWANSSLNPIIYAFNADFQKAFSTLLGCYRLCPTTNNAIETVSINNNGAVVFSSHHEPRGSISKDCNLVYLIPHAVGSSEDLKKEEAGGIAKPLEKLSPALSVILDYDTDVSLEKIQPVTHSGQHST
Sequence of 5-hydroxytryptamine receptor 4 (O70528 whole entry): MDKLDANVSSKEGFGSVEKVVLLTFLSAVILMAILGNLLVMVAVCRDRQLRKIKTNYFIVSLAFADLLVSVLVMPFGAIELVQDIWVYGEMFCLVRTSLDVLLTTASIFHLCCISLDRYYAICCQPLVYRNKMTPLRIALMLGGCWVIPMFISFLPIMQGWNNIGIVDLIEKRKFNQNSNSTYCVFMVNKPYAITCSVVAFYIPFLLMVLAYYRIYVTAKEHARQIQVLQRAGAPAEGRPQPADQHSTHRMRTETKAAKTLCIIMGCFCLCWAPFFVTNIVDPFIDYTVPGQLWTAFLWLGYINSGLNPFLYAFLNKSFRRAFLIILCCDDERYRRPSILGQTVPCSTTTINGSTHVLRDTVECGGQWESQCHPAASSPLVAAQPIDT

Ki [1] [nM] | EC50 [2] [nM] | IC50 [3] [nM] | Cp (Rattus norvegicus) | concentration (Brain [4]) [nM] | concentration (Brain [5]) [nM] | Kp [6] | Kp [7] | Ki [8] [nM] | Ki [9] [nM] | Ki [10] [nM] | Ki [11] [nM] | Ki (D(1A) dopamine receptor) [nM] | Ki (D(2) dopamine receptor) [nM] | SMILES
2.4 | 340 | – | – | – | – | – | – | – | – | – | – | – | – | CN1CCN(c2nc3ncccc3n3cccc23)CC1
0.68 | – | 270 | BLD | 90 | 210 | 1.3 | 1 | > 10000 | > 10000 | > 10000 | > 10000 | > 10000 | > 10000 | Fc1ccc2c(c1)nc(N1CCN(Cc3cnc[nH]3)CC1)c1cccn12
